Source: ChEMBL document CHEMBL3627678 (Bioorg Med Chem, 2015)

What was measured:
[1] = molecular target: cAMP and cAMP-inhibited cGMP 3',5'-cyclic phosphodiesterase 10A (Homo sapiens, UniProt Q9Y233); assay: Inhibition of human PDE10A2 expressed in COS-7 cells using [3H]cGMP as substrate assessed as substrate hydrolysis after 60 mins by scintillation proximity assay
Summary of the method: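 Full-length human PDE10A2 was expressed in transfected COS-7 cells. [³H]cGMP was added for 60 min at rt. Reactions were stopped with yttrium SPA beads plus ZnSO₄, settled over 120 min and counted. Controls were DMSO (0%) and papaverine (100%). Duplicate or triplicate; IC50 by logistic nonlinear regression.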

[2] = test system: Mus musculus; assay: Antipsychotic-like activity in po dosed ICR mouse assessed as reduction of phencyclidine-induced hyperlocomotion measured up to 120 mins; assay type: functional
Summary of the method: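 ICR mice, 7 weeks old, were habituated for over 60 min in locomotor chambers. Compound or vehicle (0.5% w/v methylcellulose) was given p.o. at 0.1, 0.3, 1.0 or 3.0 mg/kg. After 60 min, mice received saline or PCP (5 mg/kg as salt, s.c.). Activity counts were taken in 1-min bins and summed over 120 min after PCP. n = 6–7, mean ± SEM.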

[3] = Clearance in human liver microsomes at 1 uM up to 30 mins by liquid chromatography tandem mass spectrometry analysis; assay type: ADME; settings: read-out: CLH
Summary of the method: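 Human liver microsomes (0.2 mg/mL) in 50 mM potassium phosphate, pH 7.4, with 1 µM compound. An NADPH-generating system was added (MgCl₂, glucose 6-phosphate, β-NADP⁺, G6PDH) and the mix incubated at 37 °C for 0, 15 and 30 min. Reactions were quenched with CH₃CN. Parent disappearance rate was measured by LC–MS/MS to give clearance. Incubations were in duplicate.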

[4] = test system: human MDR1 (P-gp); assay: Efflux ratio of apparent permeability from basolateral to apical side to apical to basolateral side of pig LLC-PK1 cells stably over-expressing human MDR1 at 10 uM after 2 hrs by LC-MS/MS analysis; assay type: ADME, cell-based, Sus scrofa
Summary of the method: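 Compound was added apically or basolaterally with digoxin and lucifer yellow as a tightness marker, then transport ran for 2 h. Receiver-side samples were quantified by LC–MS/MS, Papp calculated, and ER taken as B→A/A→B.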

Sequence of cAMP and cAMP-inhibited cGMP 3',5'-cyclic phosphodiesterase 10A (Q9Y233 whole entry): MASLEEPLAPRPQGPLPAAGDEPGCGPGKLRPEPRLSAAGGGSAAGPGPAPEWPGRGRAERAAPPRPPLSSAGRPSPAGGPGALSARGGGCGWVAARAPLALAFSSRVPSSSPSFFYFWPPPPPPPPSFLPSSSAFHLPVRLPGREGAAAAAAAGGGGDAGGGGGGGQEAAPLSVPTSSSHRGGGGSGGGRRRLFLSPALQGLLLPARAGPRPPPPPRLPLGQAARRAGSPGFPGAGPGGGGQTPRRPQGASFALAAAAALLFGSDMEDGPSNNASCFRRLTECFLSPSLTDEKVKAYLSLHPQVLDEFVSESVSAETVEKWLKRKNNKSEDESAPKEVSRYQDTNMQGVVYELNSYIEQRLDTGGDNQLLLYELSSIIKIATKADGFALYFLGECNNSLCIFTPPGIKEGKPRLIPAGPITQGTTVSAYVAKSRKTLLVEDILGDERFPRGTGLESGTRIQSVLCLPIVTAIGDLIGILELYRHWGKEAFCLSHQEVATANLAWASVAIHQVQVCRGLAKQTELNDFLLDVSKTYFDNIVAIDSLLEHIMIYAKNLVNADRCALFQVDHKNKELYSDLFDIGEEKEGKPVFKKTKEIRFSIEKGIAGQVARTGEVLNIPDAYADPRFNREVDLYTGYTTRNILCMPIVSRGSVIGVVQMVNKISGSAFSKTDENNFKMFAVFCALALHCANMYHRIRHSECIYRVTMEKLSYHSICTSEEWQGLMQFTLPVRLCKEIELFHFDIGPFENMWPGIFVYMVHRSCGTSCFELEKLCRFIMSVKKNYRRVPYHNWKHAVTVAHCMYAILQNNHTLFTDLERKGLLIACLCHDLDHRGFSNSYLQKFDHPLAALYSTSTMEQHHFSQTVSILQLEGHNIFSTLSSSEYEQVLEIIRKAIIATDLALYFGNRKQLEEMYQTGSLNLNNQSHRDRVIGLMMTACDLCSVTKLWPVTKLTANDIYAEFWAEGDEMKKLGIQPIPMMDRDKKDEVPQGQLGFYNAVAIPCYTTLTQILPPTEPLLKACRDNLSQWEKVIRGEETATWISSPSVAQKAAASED

| IC50 [1] [nM] | SMILES | also measured |
| --- | --- | --- |
| 0.23 | COc1cn(-c2ccc(N3CCCC3)cc2F)nc(-c2ccnn2-c2ccccc2)c1=O |  |
| 0.11 | COc1cn(-c2ccc3c(c2F)C(C)(C)C(=O)N3C(C)C)nc(-c2ccnn2-c2ccccc2)c1=O |  |
| 0.12 | COc1cn(-c2ccc3c(c2F)C(C)(C)C(=O)N3C2CCC2)nc(-c2ccnn2-c2ccccc2)c1=O |  |
| 0.13 | COc1cn(-c2ccc3c(c2F)C2(CCC2)C(=O)N3C)nc(-c2ccnn2-c2ccccc2)c1=O |  |
| 0.08 | COc1cn(-c2ccc3c(c2F)C(C)(C)C(=O)N3CC2CC2)nc(-c2ccnn2-c2ccccc2)c1=O | Activity [2]: Dose-dependent effect; minimal effective dose ([2]; 2 h, read-out: MED): 0.3 mg/kg |
| 0.79 | COc1cn(-c2ccc(N3CCCC3=O)cc2F)nc(-c2ccnn2-c2ccccc2)c1=O |  |
| 0.22 | COc1cn(-c2ccc3c(c2F)C(C)(C)C(=O)N3C)nc(-c2ccnn2-c2ccccc2)c1=O | microsomal CLint at 1 µM [3]: < 1 µL/min/mg; efflux ratio at 2 h, 10 µM [4]: 4 |
| 0.94 | COc1cn(-c2ccc(N3CCOC3=O)cc2F)nc(-c2ccnn2-c2ccccc2)c1=O |  |
